Assay results of several laboratories.
Each line is one published result; the experiments were not run side by side.
Matrix: plasma

SMILES | host | route | dose | notes | AUC(0-inf) [µg·h/mL]
C[C@@]1(c2cc(NC(=O)c3ccc(C#N)cn3)ccc2F)C=CSC(N)=N1 | human | oral | 3 mg | single dose | 0.259
CCc1nc2c(C)cc(N3CCN(CC(=O)N4CC(O)C4)CC3)cn2c1N(C)c1nc(-c2ccc(F)cc2)c(C#N)s1 | human | oral | 1000 mg | fed, healthy volunteers | 71.4
COc1ccc(-n2nc(C(N)=O)c3c2C(=O)N(c2ccc(N4CCCCC4=O)cc2)CC3)cc1 | male human | oral | 10 mg | single dose | 1.63
CN(C)CCCNC(=O)/C(=C/CCCCC(=O)NO)COc1cccc2ccccc12 | human | intravenous | 250 mg/m² | single dose | 37.5
COc1ccc([C@@H]2CN(C(=O)[C@@H](O)CO)C[C@@]2(C)[C@@H](C)O)cc1OC1CN(c2ccc(C)cn2)C1 | human | oral | 10 mg | single dose, healthy volunteers | 3.16
CC(C)(O)c1ccccc1-c1ccc2[nH]c(/C=C/c3ccc(C(F)(F)F)cc3)nc2c1 | male human | oral | 15 mg | single dose, fasted | 5.19
CC(C)(Sc1ccncc1-c1ccc(C#N)c2ccccc12)C(=O)O | male human | oral | 5 mg | single dose, fed, healthy volunteers | 0.0928
COc1ccc2[nH]c([S+]([O-])Cc3ncc(C)c(OC)c3C)nc2c1 (stereo not drawn) | male human | oral | 100 µg |  | 0.00246
CO[C@H]1CC[C@H](N2C(=O)CNc3ncc(-c4ccc(C(C)(C)O)nc4)nc32)CC1 | human | oral | 15 mg | patients | 0.378
CCCOc1ccc([C@H]2CNC(=O)N2c2ccc3[nH]cnc3c2)cc1 | human | oral | 200 mg | fasted, healthy volunteers | 2.11
CC(C)n1cc(C#N)c2cc(-n3cc(C(=O)O)cn3)ccc21 | human | oral | 200 mg | single dose, fed | 44.3
O=C(/C=C/c1cccc(S(=O)(=O)Nc2ccccc2)c1)NO | human | intravenous | 1900 mg/m² | patients | 72.8
CS(=O)(=O)CCC#N | human | oral | 1000 mg | single dose, fasted | 930
CNC(=O)c1ccccc1Sc1ccc2c(/C=C/c3ccccn3)n[nH]c2c1 | human | oral | 5 mg | single dose, fasted | 0.197
CC(C)[C@](O)(c1ccc2cc(OC(F)F)c(OC(F)F)cc2c1)c1c[nH]nn1 | female human | oral | 600 mg | single dose | 54.7
Nc1ccc(-c2nc([C@H]3CCc4cc(-c5cc(Cl)ccc5-n5cnnn5)cc(=O)n43)c(F)[nH]2)c(F)n1 | human | oral | 80 mg | single dose, fed | 15.9
Cn1cc(-c2ccc(S(=O)(=O)[C@@H]3C[C@@H](C(=O)NC4(C#N)CC4)N(C(=O)C4(C(F)(F)F)CC4)C3)c(C(F)(F)F)c2)cn1 | human | oral | 100 mg | single dose, fasted, healthy volunteers | 10.6
O=C(Nc1c(Cl)cncc1Cl)c1ccc(OC(F)F)c(OCC2CC2)c1 | human | oral | 0.375 mg | single dose, fasted | 0.0487
CO[C@H]1/C=C\C=C(/C)C(=O)NC2=CC(=O)C(NCCN(C)C)=C(C[C@@H](C)C[C@H](OC)[C@H](O)[C@@H](C)/C=C(\C)[C@@H]1OC(N)=O)C2=O | human | intravenous | 27 mg/m² | patients, infusion | 4.14
CCOc1ccc(Cc2cc([C@@H]3S[C@H](CO)[C@@H](O)[C@H](O)[C@H]3O)c(OC)cc2C)cc1 | male human | oral | 5 mg | single dose, fasted | 2.01
FC(F)(F)c1ccc(CNc2ccc(Cc3c[nH]c4ncc(Cl)cc34)cn2)cn1 | male human | oral | 400 mg | single dose, healthy volunteers | 61.3
